Source: PubChem
Rows were chosen to be rich in hits. Some 1.5% of all compounds tested hit in one or more screens of this group.
Runt-CBFb FRET = inhibitors of human RUNX1 Runt domain binding to CBFb; Cerulean-Runt/Venus-CBFb FRET ratio 530/480, 1 h; inhibition, % at 20 µM; 220,000 tested, 0.46% active; AID 1496;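 active = inhibition over about 50% at 20 µM in the single-dose screen, limit read from the data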;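 note: 0% = DMSO wells and 100% = excess unlabeled CBFb competitor control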
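test system = Cerulean-tagged RUNX1 Runt domain (FRET donor) fusion protein | reagent = Venus-CBFb binding partner, 100 nM | incubation = protein complex preformed 1 h, compound exposure 1 h, room temperature, dark | detection = FRET fluorescence | read-out basis = loss of energy transfer signal | controls = 5 µM unlabeled CBFb as full-inhibition high control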
CaV13 ICDI inh = Primary screen for inhibitors of IQ motif and Ca2+-dependent inactivation inhibitor domain binding in CACNA1D, Förster resonance energy transfer in living cells, …; inhibition, % at 12.3 µM; AID 743397; HEK cells, CFP/YFP FRET ICDI-IQ, plate reader, 10 min; percent FRET-ratio fall versus neutral wells; 340,000 tested, 0.098% active;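 active = mean replicate inhibition of at least 30% and at least 1% of replicates passing that level; inconclusive = only one of the two criteria is met; inactive = neither criterion is met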;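 note: 0% = median of the neutral control wells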
Runt-SMMHC FRET = inhibitors of human RUNX1 Runt domain binding to CBFb-SMMHC; Q01196+Q13951; Cerulean-Runt/Venus-CBFb-SMMHC FRET ratio 530/480, 1 h; inhibition, % at 20 µM; 220,000 tested, 0.74% active;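 active = mean inhibition across duplicate retests at 20 µM reaching about 50%, limit read from the data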;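 note: 0% = DMSO wells and 100% = wells with excess untagged CBFb-SMMHC; inhibitors lower the FRET ratio by blocking Runt binding to CBFb-SMMHC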
RanGTP-Imp inh = inhibitors of RanGTP-importin-beta interaction, primary screen, biochemical, FRET, CFP-Ran, YFP-importin-beta, homogeneous. inhibition, % (no concentration beside the values). 300,000 tested, 1.1% active. cell-free CFP-Ran/YFP-importin-beta FRET ratio. AID 2216;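 active = more than half of the replicate wells show a fall in the fluorescence ratio signal beyond about 16%, limit read from the data, passing the limit was not always enough; inconclusive = exactly half of the replicate wells pass the set limit; inactive = fewer than half of replicates pass the limit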;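 note: 0% = DMSO wells and 100% = Ran loaded with GDP instead of GTP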
Hck Nef HTS = blocks Nef-activated human Hck kinase; 220,000 tested, 0.68% active; Recombinant Hck-YEEI plus Nef, Z-Lyte FRET kinase assay; inhibition, % at 20 µM; AID 463187; P08631;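 active = Hck-Nef kinase inhibition above about 50%, limit read from the data; inactive = inhibition below that limit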;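 note: 0% = DMSO with Hck plus Nef and 100% = Hck alone without Nef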
Hck-Nef confirm = confirmation of Hck-Nef kinase inhibitors | shares compounds with Hck Nef HTS | Recombinant Hck-YEEI:Nef, Z-Lyte FRET kinase assay | calls only at 10 µM | 1,300 tested, 28% active | AID 463188;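 active = average inhibition of at least 50%, with Z-scores no higher than 3 in both the phospho-tyrosine peptide and fluorescence counterscreens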
* = called active by the depositor; i = inactive; ? = inconclusive; / = no result given; + = active, no number.

SMILES | Runt-CBFb FRET | CaV13 ICDI inh | Runt-SMMHC FRET | RanGTP-Imp inh | Hck Nef HTS | Hck-Nef confirm
COc1ccc(N(CCCN2C(=O)c3cccc4cccc(c34)C2=O)C(=O)c2cccc(OC)c2)cc1 | -2 | -3 | 4 | -1 | 1 | /
O=C(Oc1ccc2ccc(=O)oc2c1)c1cccs1 | 22 | -3 | 28 | 2 | 56* | /
N=c1c2c(-c3ccccc3)c(-c3ccccc3)oc2ncn1CCCN1CCOCC1 | -2 | -4 | -4 | -2 | 6 | /
COc1cccc(OC)c1C(=O)NCCNc1nc2cc(C)cc(C)c2cc1C#N | / | -11 | / | / | / | /
Cc1cc(O)c(C(=O)/C=C/c2cccc([N+](=O)[O-])c2)c(=O)o1 | -4 | -17 | -3 | -2 | 108* | i
N=c1c(C(=O)NCc2ccccc2)cc2c(=O)n3ccccc3nc2n1Cc1ccco1 | 20 | -4 | / | 78* | -21 | /
Oc1cccc(/C=N/NC(=S)Nc2cccnc2)c1O | 8 | -6 | -2 | 0 | 4 | /
COc1ccccc1N1CCN(C(=O)CSc2nc(C)c(C)c(=O)[nH]2)CC1 | -1 | -10 | 4 | ? | 66* | i
Oc1ccc(/C=N/NC(=S)Nc2cccnc2)c(O)c1O | 34 | -5 | 16 | 3 | 100* | +
Cc1ccc(NC(=O)c2cc(-c3ccco3)nc3ccccc23)cc1S(=O)(=O)N1CCOCC1 | -1 | -20 | -25 | 2 | 69* | +
COc1ccccc1N1CCN(CCCCN2C(=O)C3CCCN3C2=O)CC1 (stereo unspecified) | / | -4 | / | / | / | /
Cc1cc(S(=O)(=O)N2CCN(c3ccccc3C)CC2)ccc1F | -1 | -3 | -1 | -2 | 6 | /
C=CCNc1ncnc2c1ncn2[C@H]1CN(Cc2ccc3c(c2)OCO3)C[C@@H](CO)O1 | / | -4 | / | / | / | /
COc1cc(OC)c(/C=N/NC(=O)c2ccc(NC(C)=O)cc2)cc1Br | 2 | -4 | 3 | 0 | 55* | i
C=CCn1c(O)c(N=NC(=O)CNC(=O)/C=C/c2ccco2)c2ccccc21 | 3 | -9 | -4 | 4 | 1 | /
Cc1ccc(C(=O)Oc2ccc3ccc(=O)oc3c2)cc1 | / | -5 | / | -1 | / | /
Nc1cc([N+](=O)[O-])ccc1Nc1ccccc1 | -6 | -6 | -2 | -5 | 82* | i
CCOC(=O)/C=C1/N(C)c2ccccc2C1(C)C | 0 | -7 | 1 | 3 | 28 | /
Cc1ccc(-c2nnc(SCC(=O)Nc3sc(C)c(C)c3C#N)n2C)cc1 | -2 | / | 1 | 0 | 50* | i
O=C(NC1CCCC1)C1c2ccccc2C(=O)N1CCCN1CCOCC1 (stereo unspecified) | 1 | -10 | 1 | -1 | -7 | /
CNS(=O)(=O)c1ccc(CCC(=O)N2CCOCC2)cc1 | / | -1 | / | 4 | / | /
Cc1nn2c3c(cnc2c1-c1ccc(Cl)cc1)C(=O)CC(c1ccco1)C3 (stereo unspecified) | -101 | -4 | -186 | 19* | / | /
CC1(C)CC(=O)C2=C(C1)OC(N)=C(C#N)C2c1ccccc1[N+](=O)[O-] (stereo unspecified) | 86* | -2 | 91* | 61* | 20 | /
COc1ccc2nc(SCC(=O)N3CCCCC3)c(C#N)cc2c1 | 0 | -16 | -2 | 3 | 25 | /
COc1ccc(C2=CC3=C(Br)C(=O)C(C)(OC(=O)c4ccc(Cl)nc4)C(=O)C3=CO2)cc1 (stereo unspecified) | 2 | / | 2 | -5 | 94* | +
O=C(Oc1ccc2c(=O)c(Cl)coc2c1)c1ccncc1 | 0 | -4 | 0 | -3 | 2 | /
CCOc1ccc2nc(Cl)c(C3CC(c4ccco4)=NN3S(=O)(=O)c3ccccc3)cc2c1 (stereo unspecified) | -2 | -3 | -6 | -1 | 59* | /
Fc1ccc(Nc2nc(N3CCOCC3)nc(N3CCOCC3)n2)cc1Cl | / | -3 | / | -2 | / | /
COc1ccc(-c2nc(N3CCOCC3)nc3n[nH]c(N)c23)cc1 | 0 | / | 1 | 1 | 64* | +
CCOC(=O)c1ccc(NC(=O)c2cccc3c2C(=O)N(CC2CCCO2)C3)cc1 (stereo unspecified) | / | -3 | / | 3 | / | /
